Laboratory results as given in ChEMBL document CHEMBL4411278, “Discovery of potent and selective inhibitors of the Escherichia coli M1-aminopeptidase via multicomponent solid-phase synthesis of tetrazole-peptidomimetics” (Eur J Med Chem, 2019).
Active and inactive are the calls of the source. The rule behind the calls is not given here.

How the values were obtained:
[1] = (§1) Inhibition of recombinant Escherichia coli M1 aminopeptidase using Leu-pNA as substrate preincubated for 15 mins followed by substrate addition
Procedure, shortened: (§2)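 Recombinant ePepN (partially purified by ion exchange) or porcine kidney cortex microsomal APN was pre-incubated 15 min at 25°C with inhibitor in DMSO (final ≤2% v/v), then 75 μM Leu-pNA (~1 KMapp) was added. Buffer was 50 mM Tris-HCl pH 8.0. A405 was read every 15 s for 3 min. Doses were double serial dilutions over 0.781–100 μM, and IC50 came from a logistic fit of residual activity (vi/v0); at least triplicate.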

[2] = tested on: Escherichia coli; test: as §1; procedure, shortened: as §2
[3] = tested on: Escherichia coli; test: Reversible inhibition of recombinant Escherichia coli M1 aminopeptidase using Leu-pNA as substrate preincubated for 15 mins followed by substrate addition; procedure, shortened: as §2
[4] = tested on: Erythrocyte; test: Haemolytic activity in human erythrocytes assessed as induction of hemolysis after 20 hrs; format: cell-based
Procedure, shortened: (§3)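 Fresh human red blood cells were washed and resuspended in 145 mM NaCl, 10 mM Tris-HCl pH 7.4, adjusted so full lysis with Na2CO3 gives A540 ≈0.7. Cells were incubated with compounds for 3, 6 or 20 h, with untreated and 1% DMSO controls. Supernatant haemoglobin was measured after centrifugation.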

[5] = tested on: Erythrocyte; test: Haemolytic activity in human erythrocytes assessed as induction of hemolysis after 6 hrs; format: cell-based; procedure, shortened: as §3
[6] = tested on: Erythrocyte; test: Haemolytic activity in human erythrocytes assessed as induction of hemolysis after 3 hrs; format: cell-based; procedure, shortened: as §3
[7] = Cytotoxicity against mouse P3X63Ag assessed as reduction in cell viability after 20 hrs by MTT assay
Procedure, shortened: (§4)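 P3X63Ag murine myeloma cells were grown in DMEM-F12 with 10% FCS at 37°C, 5% CO2. For the assay they were plated in serum-free DMEM-F12 and exposed to compounds for 3, 6 or 20 h. After a PBS wash, cells got MTT for 3 h and crystals were dissolved in DMSO. Absorbance was read at 450 nm (620 nm reference), and viability calculated as 100×At/Ac versus untreated cells.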

[8] = Haemolytic activity in human erythrocytes assessed as induction of hemolysis at 100 uM after 20 hrs relative to control; format: cell-based, Erythrocyte; details: read-out: Activity; procedure, shortened: as §3
[9] = Cytotoxicity against mouse P3X63Ag assessed as reduction in cell viability at 50 uM after 3 hrs by MTT assay relative to control; procedure, shortened: as §4
[10] = tested on: Escherichia coli; test: Growth inhibition of Escherichia coli BL21 up to 100 uM after 3 to 20 hrs by spectrophotometric analysis; format: functional, organism-based
Procedure, shortened: (§5)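 E. coli BL21 was inoculated at 1% from an overnight culture into LB. Compounds were added at eight concentrations (0.781–100 μM) from DMSO serial dilutions, with DMSO and 200 μg/mL ampicillin controls; four replicates. Plates were held at 37°C and raised to 42°C at 6 h. A595 was read at 0, 3, 6 and 20 h and normalized to the DMSO control (100% growth).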

[11] = Inhibition of M1 aminopeptidase in porcine kidney cortex microsomes using Leu-pNA as substrate preincubated for 15 mins followed by substrate addition; parameters: species or system Sus scrofa
[12] = Cytotoxicity against mouse P3X63Ag assessed as reduction in cell viability at 50 uM after 20 hrs by MTT assay relative to control; procedure, shortened: as §4
[13] = Cytotoxicity against mouse P3X63Ag assessed as reduction in cell viability after 6 hrs by MTT assay; procedure, shortened: as §4
[14] = Cytotoxicity against mouse P3X63Ag assessed as reduction in cell viability at 50 uM after 6 hrs by MTT assay relative to control; procedure, shortened: as §4
[15] = Selectivity index, ratio of IC50 for M1 aminopeptidase in porcine kidney cortex microsomes to IC50 for recombinant Escherichia coli M1 aminopeptidase
[16] = Cytotoxicity against mouse P3X63Ag assessed as reduction in cell viability after 3 hrs by MTT assay; procedure, shortened: as §4
[17] = (§6) Inhibition of recombinant Escherichia coli M1 aminopeptidase using Leu-pNA as substrate preincubated for 45 mins followed by substrate addition; details: in the assay text read “15 mins” for “45 mins”
Procedure, shortened: (§7)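 The time to reach inhibition equilibrium was tested by pre-incubating recombinant ePepN with inhibitor for 5, 10, 15, 30 or 45 min at 25°C. Residual activity was then measured on 75 μM Leu-pNA in 50 mM Tris-HCl pH 8.0, reading A405 continuously against a DMSO control.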

[18] = tested on: Escherichia coli; test: as §6; procedure, shortened: as §7
[19] = tested on: Escherichia coli; test: Noncompetitive inhibition of recombinant Escherichia coli M1 aminopeptidase assessed as Km for substrate at 6.25 uM using Leu-pNA as substrate preincubated for 15 mins followed by substrate addition by Lineweaver-Burk double reciprocal plot analysis (reference value: 120 umol/L)
[20] = tested on: Escherichia coli; test: Noncompetitive inhibition of recombinant Escherichia coli M1 aminopeptidase assessed as Vmax for substrate at 3.125 uM using Leu-pNA as substrate preincubated for 15 mins followed by substrate addition by Lineweaver-Burk double reciprocal plot analysis (reference value: 125 10^-3OD/min)
[21] = tested on: Escherichia coli; test: Noncompetitive inhibition of recombinant Escherichia coli M1 aminopeptidase assessed as Km for substrate at 1.56 uM using Leu-pNA as substrate preincubated for 15 mins followed by substrate addition by Lineweaver-Burk double reciprocal plot analysis (reference value: 120 umol/L)
[22] = tested on: Escherichia coli; test: Noncompetitive inhibition of recombinant Escherichia coli M1 aminopeptidase assessed as Vmax for substrate at 1.56 uM using Leu-pNA as substrate preincubated for 15 mins followed by substrate addition by Lineweaver-Burk double reciprocal plot analysis (reference value: 125 10^-3OD/min)
[23] = tested on: Escherichia coli; test: Noncompetitive inhibition of recombinant Escherichia coli M1 aminopeptidase assessed as Km for substrate at 3.125 uM using Leu-pNA as substrate preincubated for 15 mins followed by substrate addition by Lineweaver-Burk double reciprocal plot analysis (reference value: 120 umol/L)
[24] = tested on: Escherichia coli; test: Reversible inhibition of recombinant Escherichia coli M1 aminopeptidase using Leu-pNA as substrate preincubated for 45 mins followed by substrate addition; details: in the assay text read “15 mins” for “45 mins”; procedure, shortened: as §7
[25] = tested on: Escherichia coli; test: Noncompetitive inhibition of recombinant Escherichia coli M1 aminopeptidase assessed as Vmax for substrate at 6.25 uM using Leu-pNA as substrate preincubated for 15 mins followed by substrate addition by Lineweaver-Burk double reciprocal plot analysis (reference value: 125 10^-3OD/min)
[26] = tested on: Escherichia coli; test: Growth inhibition of Escherichia coli BL21 after 3 to 6 hrs by spectrophotometric analysis; format: functional, organism-based; procedure, shortened: as §5
[27] = tested on: Escherichia coli; test: Growth inhibition of Escherichia coli BL21 after 20 hrs by spectrophotometric analysis; format: functional, organism-based; details: BL21, BL21, 20 h; procedure, shortened: as §5

| SMILES | IC50 [1] [µM] | inhibition [2] | inhibition [3] | also measured |
| --- | --- | --- | --- | --- |
| O=C(O)[C@H](Cc1ccccc1)NC(c1ccco1)c1nnnn1C1CCCCC1 (some centres not stated) | 41 | Dose-dependent effect | Active |  |
| O=C(O)[C@H](Cc1c[nH]c2ccccc12)NC(c1ccco1)c1nnnn1C1CCCCC1 (some centres not stated) | 2.2 | Dose-dependent effect | Active | HC20 [4]: 55 µM; HC20 [5]: 70 µM; HC20 [6]: 80 µM; IC50 [7]: 100 µM; hemolysis at 20 h, 100 µM [8]: 40%; Activity [9]: <= 60%; growth inhibition (GI) [10]: inactive; IC50 [11]: 2000 µM; Activity [12]: <= 50%; IC50 [13]: > 100 µM; Activity [14]: <= 50%; Ratio IC50 [15]: 909; IC50 [16]: > 100 µM |
| O=C(O)[C@H](Cc1c[nH]c2ccccc12)NCc1nnnn1C1CCCCC1 | 110 | Dose-dependent effect | Active |  |
| CC(C)[C@H](NCc1nnnn1Cc1ccccc1)C(=O)O | 47 | Dose-dependent effect | Active |  |
| O=C(O)[C@H](Cc1c[nH]c2ccccc12)NC(c1ncc[nH]1)c1nnnn1Cc1ccccc1 (some centres not stated) | 25 | Dose-dependent effect | Active |  |
| O=C(O)[C@H](Cc1c[nH]c2ccccc12)NC(c1ncc[nH]1)c1nnnn1C1CCCCC1 (some centres not stated) | 48 | Dose-dependent effect | Active |  |
| O=C(O)[C@H](Cc1c[nH]c2ccccc12)NC(c1cccnc1)c1nnnn1C1CCCCC1 (some centres not stated) | 22 | Dose-dependent effect | Active |  |
| COc1ccc(C(N[C@@H](Cc2c[nH]c3ccccc23)C(=O)O)c2nnnn2Cc2ccccc2)cc1 (some centres not stated) | 7.2 | Dose-dependent effect | Active |  |
| CC(C)[C@H](NC(c1cccnc1)c1nnnn1C1CCCCC1)C(=O)O (some centres not stated) | 27 | Dose-dependent effect | Active |  |
| CC(C)C[C@H](NC(=O)[C@@H](O)[C@H](N)Cc1ccccc1)C(=O)O [UBENIMEX] | 7 |  |  | growth inhibition (GI) [10]: inactive |
| COc1ccc(C(N[C@H](C(=O)O)C(C)C)c2nnnn2Cc2ccccc2)cc1 (some centres not stated) | > 1000 |  |  | growth inhibition (GI) [10]: inactive |
| COc1ccc(C(N[C@H](C(=O)O)C(C)C)c2nnnn2CCCc2ccccc2)cc1 (some centres not stated) | 160 | Dose-dependent effect | Active |  |
| CC(C)[C@H](NC(c1ncc[nH]1)c1nnnn1Cc1ccccc1)C(=O)O (some centres not stated) | 71 | Dose-dependent effect | Active |  |
| COc1ccc(C(N[C@@H](Cc2c[nH]c3ccccc23)C(=O)O)c2nnnn2C2CCCCC2)cc1 (some centres not stated) | 630 | Dose-dependent effect | Active |  |
| COc1ccc(C(N[C@H](C(=O)O)C(C)C)c2nnnn2C2CCCCC2)cc1 (some centres not stated) | 90 | Dose-dependent effect | Active |  |
| O=C(O)[C@H](Cc1ccccc1)NC(c1ccco1)c1nnnn1Cc1ccccc1 (some centres not stated) | 17 | Dose-dependent effect | Active |  |
| CC(C)[C@H](NC(c1ncc[nH]1)c1nnnn1C1CCCCC1)C(=O)O (some centres not stated) | 127 | Dose-dependent effect | Active |  |
| CC(C)[C@H](NC(c1ncc[nH]1)c1nnnn1CCCc1ccccc1)C(=O)O (some centres not stated) | 470 | Dose-dependent effect | Active |  |
| CC(C)[C@H](NCc1nnnn1CCCc1ccccc1)C(=O)O | 170 | Dose-dependent effect | Active |  |
| O=C(O)[C@H](Cc1c[nH]c2ccccc12)NC(c1ccco1)c1nnnn1Cc1ccccc1 (some centres not stated) |  |  |  | HC20 [4]: > 100 µM; HC20 [5]: > 100 µM; IC50 [17]: 0.26 µM; inhibition [18]: Dose-dependent effect; Km [19]: 61.4 µM; HC20 [6]: > 100 µM; Vmax [20]: 34.5 mOD/min; IC50 [7]: > 100 µM; hemolysis at 20 h, 100 µM [8]: 15%; Km [21]: 71.3 µM; growth inhibition (GI) [10]: inactive; Vmax [22]: 45.5 mOD/min; IC50 [11]: 6100 µM; Km [23]: 69.3 µM; inhibition [24]: Active; IC50 [13]: > 100 µM; Vmax [25]: 23.3 mOD/min; Ratio IC50 [15]: 23500; IC50 [16]: > 100 µM |
| COc1ccc(C(N[C@@H](Cc2ccc(OCc3ccccc3)cc2)C(=O)O)c2nnnn2C2CCCCC2)cc1 (some centres not stated) | 1.4 | Dose-dependent effect | Active | HC20 [4]: 65 µM; HC20 [5]: 70 µM; HC20 [6]: > 100 µM; IC50 [7]: 100 µM; hemolysis at 20 h, 100 µM [8]: 40%; Activity [9]: <= 60%; IC50 [11]: 1580 µM; Activity [12]: <= 50%; IC50 [26]: < 50 µM; IC50 [13]: 100 µM; Activity [14]: <= 50%; Ratio IC50 [15]: 1130; IC50 [27]: < 100 µM; IC50 [16]: > 100 µM |
| O=C(O)[C@H](Cc1ccc(OCc2ccccc2)cc1)NCc1nnnn1C1CCCCC1 | 44 | Dose-dependent effect | Active |  |
